From ChEMBL document CHEMBL4229432, “Synthesis and biological properties of aryl methyl sulfones” (Bioorg Med Chem, 2018)

Target: T1, Prostaglandin G/H synthase 1 (Ovis aries, UniProt P05979)
T1 sequence (P05979 whole entry): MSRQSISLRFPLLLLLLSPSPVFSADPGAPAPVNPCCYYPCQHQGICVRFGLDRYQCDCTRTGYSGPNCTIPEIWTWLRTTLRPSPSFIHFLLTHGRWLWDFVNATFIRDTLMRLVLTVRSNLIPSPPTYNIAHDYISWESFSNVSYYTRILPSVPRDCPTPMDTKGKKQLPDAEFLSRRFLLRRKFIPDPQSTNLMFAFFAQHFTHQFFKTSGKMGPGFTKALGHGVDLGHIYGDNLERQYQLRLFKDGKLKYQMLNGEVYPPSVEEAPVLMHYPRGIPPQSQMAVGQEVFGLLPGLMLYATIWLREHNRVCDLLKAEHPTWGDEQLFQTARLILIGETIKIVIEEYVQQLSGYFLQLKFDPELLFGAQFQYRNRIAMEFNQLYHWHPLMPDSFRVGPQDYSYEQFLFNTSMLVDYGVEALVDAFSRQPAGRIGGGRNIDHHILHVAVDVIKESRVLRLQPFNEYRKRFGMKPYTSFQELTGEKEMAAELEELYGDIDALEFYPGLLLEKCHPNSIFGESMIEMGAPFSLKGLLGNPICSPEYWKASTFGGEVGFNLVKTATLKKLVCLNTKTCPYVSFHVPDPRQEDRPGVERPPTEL
Assay: Inhibition of ovine COX1 assessed as reduction in PGH2 production by enzyme immunoassay
Conditions: not given

Row | Compound | IC50
1 | CN1c2ccccc2Sc2ccc(CC(=O)O)cc21 [METIAZINIC ACID] | 6230 nM
2 | CS(=O)(=O)c1cccc(Oc2ccccc2)c1 | 4890 nM
3 | CS(=O)(=O)c1ccc(C(=O)c2ccc(Cl)cc2)cc1 | 5290 nM
4 | CC(C)Cc1ccc(S(C)(=O)=O)cc1 | 7020 nM
5 | CC(C(=O)O)c1cccc(Oc2ccccc2)c1 (configuration not stated) [FENOPROFEN] | 2730 nM
6 | CS(=O)(=O)c1ccc(C(=O)c2ccoc2)cc1 | 180 nM
7 | COc1ccc2cc(S(C)(=O)=O)ccc2c1 | 40 nM
8 | COc1ccc2c(c1)c(S(C)(=O)=O)c(C)n2C(=O)c1ccc(Cl)cc1 | 390 nM
9 | CC(C(=O)O)c1cccc(C(=O)c2ccccc2)c1 (configuration not stated) [KETOPROFEN] | 110 nM
10 | CN1c2ccccc2Sc2ccc(S(C)(=O)=O)cc21 | 1360 nM

Tested on: Rattus norvegicus
Assay: Antiinflammatory activity in Sprague-Dawley rat assessed as inhibition of carrageenan-induced paw edema at 70 mg/kg, po pretreated for 1 hr followed by carrageenan challenge and measured after 3 hrs by plethysmometer relative to control
Assay type: functional
Conditions: not given
In short: (§1)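 Modified Winter's method in young adult male Sprague-Dawley rats (160-200 g, groups of six), starved 24 h. Oral dose given 1 h before subplantar injection of 0.1 mL 1% carrageenan in sterile pyrogen-free 0.9% NaCl. Paw volume measured by water displacement plethysmometry before and at 3 and 4 h. % inhibition vs controls; mean ± S.E.M.; unpaired one-tailed Student's t-test.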

Row | Compound | inhibition in vivo at 70 mg/kg
11 | CS(=O)(=O)c1cccc(Oc2ccccc2)c1 | 27.8%
12 | CS(=O)(=O)c1ccc(C(=O)c2ccc(Cl)cc2)cc1 | 14.9%
13 | CC(C)Cc1ccc(S(C)(=O)=O)cc1 | 9.6%
14 | CS(=O)(=O)c1ccc(C(=O)c2ccoc2)cc1 | 27.6%
15 | COc1ccc2cc(S(C)(=O)=O)ccc2c1 | 29.4%
16 | COc1ccc2c(c1)c(S(C)(=O)=O)c(C)n2C(=O)c1ccc(Cl)cc1 | 29.9%

Tested on: Rattus norvegicus
Assay: Antiinflammatory activity in Sprague-Dawley rat assessed as inhibition of carrageenan-induced paw edema at 70 mg/kg, po pretreated for 1 hr followed by carrageenan challenge and measured after 4 hrs by plethysmometer relative to control
Assay type: functional
Conditions: not given
In short: as §1

Row | Compound | inhibition in vivo at 70 mg/kg
17 | CS(=O)(=O)c1cccc(Oc2ccccc2)c1 | 25.4%
18 | CS(=O)(=O)c1ccc(C(=O)c2ccc(Cl)cc2)cc1 | 18.9%
19 | CC(C)Cc1ccc(S(C)(=O)=O)cc1 | 9.5%
20 | CS(=O)(=O)c1ccc(C(=O)c2ccoc2)cc1 | 25.9%
21 | COc1ccc2cc(S(C)(=O)=O)ccc2c1 | 34.6%
22 | CC(C)Cc1ccc(C(C)C(=O)O)cc1 (configuration not stated) [IBUPROFEN] | 23.9%
23 | COc1ccc2c(c1)c(S(C)(=O)=O)c(C)n2C(=O)c1ccc(Cl)cc1 | 32.5%

Tested on: Rattus norvegicus
Assay: Toxicity in Sprague-Dawley rat at 70 mg/kg, po
Assay type: organism-based
Conditions: in vivo

Row | Compound | Activity
24 | CS(=O)(=O)c1cccc(Oc2ccccc2)c1 | Non-Toxic
25 | CS(=O)(=O)c1ccc(C(=O)c2ccc(Cl)cc2)cc1 | Non-Toxic
26 | CC(C)Cc1ccc(S(C)(=O)=O)cc1 | Non-Toxic
27 | CS(=O)(=O)c1ccc(C(=O)c2ccoc2)cc1 | Non-Toxic
28 | COc1ccc2cc(S(C)(=O)=O)ccc2c1 | Non-Toxic
29 | COc1ccc2c(c1)c(S(C)(=O)=O)c(C)n2C(=O)c1ccc(Cl)cc1 | Non-Toxic
30 | CN1c2ccccc2Sc2ccc(S(C)(=O)=O)cc21 | Non-Toxic

Tested on: Mus musculus
Assay: Analgesic activity in CD1 mouse assessed as inhibition of acetic acid-induced writhings at 10 mg/kg, po pretreated for 30 mins followed by acetic acid challenge for 5 mins and measured for 30 mins relative to control
Assay type: functional
Conditions: not given
In short: (§2)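 Male Swiss CD1 mice, 4-5 weeks, 25 ± 5 g, acclimatized one week. Dose adjusted to body weight and given orally by feeding needle 30 min before i.p. acetic acid (25 mg/kg; 0.25 mL/25 g). NaCl solution served as control. […] Mean ± S.E.M., at least four mice; one-way ANOVA with Student-Newman-Keuls.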

Row | Compound | inhibition in vivo at 10 mg/kg
31 | CS(=O)(=O)c1ccc(C(=O)c2ccoc2)cc1 | 45.9%
32 | COc1ccc2cc(S(C)(=O)=O)ccc2c1 | 49.3%
33 | CC(C)Cc1ccc(C(C)C(=O)O)cc1 (configuration not stated) [IBUPROFEN] | 48%

Tested on: Mus musculus
Assay: Analgesic activity in CD1 mouse assessed as inhibition of acetic acid-induced writhings at 20 mg/kg, po pretreated for 30 mins followed by acetic acid challenge for 5 mins and measured for 30 mins relative to control
Assay type: functional
Conditions: not given
In short: as §2

Row | Compound | inhibition in vivo at 20 mg/kg
34 | CS(=O)(=O)c1ccc(C(=O)c2ccoc2)cc1 | 50.5%
35 | COc1ccc2cc(S(C)(=O)=O)ccc2c1 | 56.2%
36 | CC(C)Cc1ccc(C(C)C(=O)O)cc1 (configuration not stated) [IBUPROFEN] | 53%

Tested on: Mus musculus
Assay: Analgesic activity in CD1 mouse assessed as inhibition of acetic acid-induced writhings at 70 mg/kg, po pretreated for 30 mins followed by acetic acid challenge for 5 mins and measured for 30 mins relative to control
Assay type: functional
Conditions: not given
In short: as §2

Row | Compound | inhibition in vivo at 70 mg/kg
37 | CS(=O)(=O)c1ccc(C(=O)c2ccoc2)cc1 | 64.9%
38 | COc1ccc2cc(S(C)(=O)=O)ccc2c1 | 60.1%
39 | CC(C)Cc1ccc(C(C)C(=O)O)cc1 (configuration not stated) [IBUPROFEN] | 66.7%

Tested on: Mus musculus
Assay: Analgesic activity in CD1 mouse assessed as inhibition of acetic acid-induced writhings at 70 mg/kg, po pretreated for 30 mins followed by acetic acid challenge
Assay type: functional, organism-based
Conditions: TDE = time-dependent effect
In short: as §2

Row | Compound | inhibition
40 | CS(=O)(=O)c1ccc(C(=O)c2ccoc2)cc1 | Tde
41 | COc1ccc2cc(S(C)(=O)=O)ccc2c1 | Tde

Tested on: Rattus norvegicus
Assay: Ulcerogenicity in Sprague-Dawley rat assessed as gastric lessions at 70 mg/kg, po measured after 4 hrs
Assay type: toxicity, organism-based
Conditions: in vivo
In short: (§3)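 Male Sprague-Dawley rats, 180 ± 20 g, acclimatized one week, 3 per group. Oral dosing by feeding needle, adjusted to body weight; saline and carboxymethylcellulose served as controls. Killed 4 h after dosing; stomach opened along the greater curvature, rinsed with saline, and lesions scored under a magnifying glass.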

Row | Compound | Activity
42 | CS(=O)(=O)c1ccc(C(=O)c2ccoc2)cc1 | Non-Toxic
43 | COc1ccc2cc(S(C)(=O)=O)ccc2c1 | Non-Toxic

Tested on: Rattus norvegicus
Assay: Ulcerogenicity in Sprague-Dawley rat assessed as hyperemia at 70 mg/kg, po measured after 4 hrs
Assay type: toxicity, organism-based
Conditions: in vivo
In short: as §3

Row | Compound | Activity
44 | COc1ccc2cc(S(C)(=O)=O)ccc2c1 | Toxic

Tested on: HT-29
Assay: Growth inhibition of human HT-29 cells by MTT assay
Assay type: cell-based
Conditions: not given

Row | Compound | IC50
45 | CS(=O)(=O)c1ccc(C(=O)c2ccoc2)cc1 | > 200000 nM
46 | COc1ccc2cc(S(C)(=O)=O)ccc2c1 | > 200000 nM
47 | COc1ccc2c(c1)c(S(C)(=O)=O)c(C)n2C(=O)c1ccc(Cl)cc1 | > 200000 nM
